Usually inhibition stands for how much of the control response was suppressed. As usually defined, the IC50 is the concentration needed to halve the response being measured. Usually Kd stands for the constant that tells how readily two partners part at equilibrium. Lower therefore signals tighter binding.

Activity calls are given as the source filed them. The calls are words filed in the database; no cut-off is given here.

The target in assay [1] is T1, Histone acetyltransferase KAT8 (Homo sapiens) (UniProt Q9H7Z6).
T1 sequence (whole entry): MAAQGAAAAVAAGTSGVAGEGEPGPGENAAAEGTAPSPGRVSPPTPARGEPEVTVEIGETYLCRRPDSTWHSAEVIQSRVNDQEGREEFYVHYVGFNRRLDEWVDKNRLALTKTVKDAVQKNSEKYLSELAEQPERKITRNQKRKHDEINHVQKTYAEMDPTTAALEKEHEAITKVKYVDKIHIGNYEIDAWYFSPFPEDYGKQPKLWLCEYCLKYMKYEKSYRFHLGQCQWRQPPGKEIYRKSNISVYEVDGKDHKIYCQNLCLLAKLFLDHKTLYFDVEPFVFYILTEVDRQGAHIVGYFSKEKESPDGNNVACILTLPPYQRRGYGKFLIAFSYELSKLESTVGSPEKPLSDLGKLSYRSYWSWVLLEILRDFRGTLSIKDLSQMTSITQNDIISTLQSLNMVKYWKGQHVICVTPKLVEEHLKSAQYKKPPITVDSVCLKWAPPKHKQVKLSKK
The assay is described as follows: Inhibition of human His-tagged MOF at 50 uM using histone H4 substrate by radioactive acetylation assay relative to control. Put shortly:
(§1)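 His6-tagged hMOF catalytic domain (173-458) from E. coli, preincubated with compound for 15 min at room temperature in modified Tris buffer pH 7.5, then given biotinylated H4-derived peptide and [3H]acetyl-CoA. Reaction ran 240 min at room temperature, was captured on a streptavidin Flashplate, washed and scintillation-counted. Percent inhibition computed; IC50 from a nonlinear dose-response fit.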

The target in assay [2] is T1, Histone acetyltransferase KAT8 (Homo sapiens). Put plainly: Inhibition of human His-tagged MOF at 100 uM using histone H4 substrate by radioactive acetylation assay relative to control. The gist of the method:
as §1

In assay [3] the target is T2, Histone acetyltransferase KAT8 (Homo sapiens, UniProt Q9H7Z6).
T2 sequence (Q9H7Z6 whole entry): T1 sequence (whole entry)
The assay is described as follows: Inhibition of human His-tagged MOF using histone H4 substrate by radioactive acetylation assay. The gist of the method:
as §1

Assay [4] addresses T2, Histone acetyltransferase KAT8. Put plainly: Inhibition of human His-tagged MOF preincubated for 10 mins followed by biotin-labeled H4K16 substrate addition measured after 30 mins in presence of acetyl-CoA by alphascreen assay. (In general: Alpha assays give light when donor and acceptor beads are brought close together.)
Assay [5] addresses T1, Histone acetyltransferase KAT8 (Homo sapiens). Put plainly: Inhibition of human His-tagged MOF using constant concentration histone H4 substrate and varying levels of acetyl-CoA by radioactive acetylation assay.
The target is the same in assay [6]. The assay is described as follows: Inhibition of human His-tagged MOF using constant concentration acetyl-CoA and varying levels of histone H4 substrate by radioactive acetylation assay.
Another assay has as its target Histone deacetylase 1 (Homo sapiens, UniProt Q13547). Put plainly: Inhibition of HDAC1 (unknown origin).
The target in assay [7] is DNA (cytosine-5)-methyltransferase 1 (Homo sapiens, UniProt P26358). Put plainly: Inhibition of DNMT1 (unknown origin).
Sequence of DNA (cytosine-5)-methyltransferase 1 (P26358 whole entry): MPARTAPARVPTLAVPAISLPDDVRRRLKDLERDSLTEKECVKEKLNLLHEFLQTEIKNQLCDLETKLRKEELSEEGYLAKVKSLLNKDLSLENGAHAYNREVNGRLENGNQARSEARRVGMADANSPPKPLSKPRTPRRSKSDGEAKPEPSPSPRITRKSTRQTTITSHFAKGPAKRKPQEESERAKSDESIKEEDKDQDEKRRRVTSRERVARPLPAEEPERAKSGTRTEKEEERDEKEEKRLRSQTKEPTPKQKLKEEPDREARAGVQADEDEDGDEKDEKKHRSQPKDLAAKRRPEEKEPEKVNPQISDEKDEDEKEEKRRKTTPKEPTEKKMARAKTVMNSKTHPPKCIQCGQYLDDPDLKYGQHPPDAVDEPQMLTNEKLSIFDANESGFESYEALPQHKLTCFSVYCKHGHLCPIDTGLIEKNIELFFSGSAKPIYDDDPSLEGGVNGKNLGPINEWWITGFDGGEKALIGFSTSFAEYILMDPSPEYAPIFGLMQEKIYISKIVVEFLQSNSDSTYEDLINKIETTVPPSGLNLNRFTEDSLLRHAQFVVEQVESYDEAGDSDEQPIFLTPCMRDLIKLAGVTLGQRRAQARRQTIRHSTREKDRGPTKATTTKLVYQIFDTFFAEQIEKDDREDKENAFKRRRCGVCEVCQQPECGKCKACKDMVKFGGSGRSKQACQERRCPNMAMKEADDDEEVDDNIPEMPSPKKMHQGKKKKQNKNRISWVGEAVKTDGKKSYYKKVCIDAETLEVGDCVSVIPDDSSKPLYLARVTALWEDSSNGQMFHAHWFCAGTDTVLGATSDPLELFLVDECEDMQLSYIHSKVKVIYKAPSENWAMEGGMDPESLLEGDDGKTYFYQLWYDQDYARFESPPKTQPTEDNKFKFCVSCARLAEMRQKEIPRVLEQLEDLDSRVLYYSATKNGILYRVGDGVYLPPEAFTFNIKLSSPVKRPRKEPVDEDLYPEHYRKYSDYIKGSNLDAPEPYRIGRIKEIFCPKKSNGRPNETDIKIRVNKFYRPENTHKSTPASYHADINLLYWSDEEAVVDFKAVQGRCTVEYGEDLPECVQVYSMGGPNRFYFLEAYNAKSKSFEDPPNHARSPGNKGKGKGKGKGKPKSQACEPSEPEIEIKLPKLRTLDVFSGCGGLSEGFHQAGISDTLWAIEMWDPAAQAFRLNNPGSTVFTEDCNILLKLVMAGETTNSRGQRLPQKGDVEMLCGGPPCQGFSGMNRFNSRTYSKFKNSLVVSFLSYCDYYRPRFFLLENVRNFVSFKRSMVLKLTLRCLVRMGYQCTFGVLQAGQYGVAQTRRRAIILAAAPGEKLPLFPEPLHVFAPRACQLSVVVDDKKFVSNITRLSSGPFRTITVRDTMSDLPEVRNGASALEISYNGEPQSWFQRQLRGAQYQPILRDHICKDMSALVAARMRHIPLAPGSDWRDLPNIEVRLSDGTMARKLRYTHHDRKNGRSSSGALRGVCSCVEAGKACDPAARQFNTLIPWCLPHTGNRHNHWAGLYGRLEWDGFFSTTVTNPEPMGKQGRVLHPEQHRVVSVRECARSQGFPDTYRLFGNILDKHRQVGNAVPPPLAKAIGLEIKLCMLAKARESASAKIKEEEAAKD
The target of assay [8] is Protein arginine N-methyltransferase 1 (Homo sapiens, UniProt Q99873). The assay is described as follows: Inhibition of PRMT1 (unknown origin).
Sequence of Protein arginine N-methyltransferase 1 (Q99873 whole entry): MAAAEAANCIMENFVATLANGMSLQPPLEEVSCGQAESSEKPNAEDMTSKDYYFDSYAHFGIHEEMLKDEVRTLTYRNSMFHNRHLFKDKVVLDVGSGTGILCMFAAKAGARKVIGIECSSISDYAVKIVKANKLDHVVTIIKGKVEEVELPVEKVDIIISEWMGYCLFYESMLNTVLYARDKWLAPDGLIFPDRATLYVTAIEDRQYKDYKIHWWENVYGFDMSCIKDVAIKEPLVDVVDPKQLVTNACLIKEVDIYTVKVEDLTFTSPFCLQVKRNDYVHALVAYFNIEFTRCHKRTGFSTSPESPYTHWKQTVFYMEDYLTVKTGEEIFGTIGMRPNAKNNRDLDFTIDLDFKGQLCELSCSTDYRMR
For assay [9], the species on record is Homo sapiens. Put plainly: Selectivity ratio of IC50 for HDAC1 (unknown origin) to IC50 for human His-tagged MOF by alphascreen assay.
For assay [10], the species on record is Homo sapiens. Put plainly: Selectivity ratio of IC50 for DNMT1 (unknown origin) to IC50 for human His-tagged MOF by alphascreen assay.
The species named for assay [11] is Homo sapiens. The assay is described as follows: Selectivity ratio of IC50 for PRMT1 (unknown origin) to IC50 for human His-tagged MOF by alphascreen assay.
The test system of assay [12] is HCT-116. The assay is described as follows: Inhibition of colony formation in human HCT116 cells after 14 days by crystal violet staining based assay. It counts as functional, cell-based.
Assay [13] addresses T1, Histone acetyltransferase KAT8 (Homo sapiens). Put plainly: Inhibition of MOF in human HCT116 cells assessed as decrease in H4K16 acetylation level after 24 hrs by Western blot analysis. The format is cell-based. Put shortly: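 HCT116 cells treated for 24 h. Lysates run on 4–16% SDS-PAGE, transferred to nitrocellulose, blocked in 5% milk/PBST, primary antibody overnight at 4 °C, HRP donkey anti-rabbit secondary at 1:10000 for 1 h; H4K16 acetylation level read.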
In general terms: A western blot detects proteins with antibodies after separation by electrophoresis.

Assay [14] concerns HCT-116. The assay is described as follows: Upregulation of IFI16 mRNA level in human HCT116 cells at 50 to 100 uM after 3 days by quantitative real-time PCR analysis.
Assay [15] addresses T1, Histone acetyltransferase KAT8 (Homo sapiens). The assay is described as follows: Inhibition of MOF in human HCT116 cells assessed as decrease in SKP2 mRNA level after 3 days by quantitative real-time PCR analysis. (Real-time PCR tracks product formation cycle by cycle.)
The target is the same in assay [16]. Put plainly: Inhibition of MOF in human HCT116 cells assessed as decrease in UCP2 mRNA level after 3 days by quantitative real-time PCR analysis.
Assay [17] has as its system HCT-116. The assay is described as follows: Inhibition of colony formation in human HCT116 cells at 100 uM after 14 days by crystal violet staining based assay. The format is functional, cell-based.
Assay [18] has as its target T1, Histone acetyltransferase KAT8 (Homo sapiens). Put plainly: (§2) Binding affinity to human His-tagged MOF by SPR analysis. The gist of the method: (§3)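 hMOF catalytic domain (173-458), N-terminal His6, expressed in E. coli BL21(DE3), amine-coupled to a CM5 chip in 10 mM sodium acetate pH 4.0; SPR at 25 °C in HBS (20 mM HEPES pH 7.4, 200 mM NaCl, 0.5% DMSO). Analyte 5–100 μM injected 120 s at 30 μL/min, then 300 s dissociation; Kd from a steady-state fit.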

The target in assay [19] is T2, Histone acetyltransferase KAT8. The description is as §2. The gist of the method:
as §3

Assay [20] addresses Histone acetyltransferase KAT2A (Homo sapiens, UniProt Q92830). The assay is described as follows: Inhibition of recombinant human GST-tagged Gcn5 using H3 as substrate in presence of [3H]-acetyl-CoA by phosphor image analysis.

Sequence of Histone deacetylase 1 (Q13547 whole entry): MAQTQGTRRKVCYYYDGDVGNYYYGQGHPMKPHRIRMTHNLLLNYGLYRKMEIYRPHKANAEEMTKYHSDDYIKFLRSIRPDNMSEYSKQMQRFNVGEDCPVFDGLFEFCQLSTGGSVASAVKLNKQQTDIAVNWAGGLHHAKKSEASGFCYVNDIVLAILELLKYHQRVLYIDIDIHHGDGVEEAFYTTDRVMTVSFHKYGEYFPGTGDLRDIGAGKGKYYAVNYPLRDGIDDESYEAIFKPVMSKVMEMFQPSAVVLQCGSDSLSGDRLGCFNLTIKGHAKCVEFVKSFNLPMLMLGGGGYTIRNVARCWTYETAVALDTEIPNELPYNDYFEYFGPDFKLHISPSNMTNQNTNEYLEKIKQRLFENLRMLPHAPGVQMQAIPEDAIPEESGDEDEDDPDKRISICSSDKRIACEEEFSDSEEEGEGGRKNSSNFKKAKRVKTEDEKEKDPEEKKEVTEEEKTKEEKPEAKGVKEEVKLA
Sequence of Histone acetyltransferase KAT2A (Q92830 whole entry): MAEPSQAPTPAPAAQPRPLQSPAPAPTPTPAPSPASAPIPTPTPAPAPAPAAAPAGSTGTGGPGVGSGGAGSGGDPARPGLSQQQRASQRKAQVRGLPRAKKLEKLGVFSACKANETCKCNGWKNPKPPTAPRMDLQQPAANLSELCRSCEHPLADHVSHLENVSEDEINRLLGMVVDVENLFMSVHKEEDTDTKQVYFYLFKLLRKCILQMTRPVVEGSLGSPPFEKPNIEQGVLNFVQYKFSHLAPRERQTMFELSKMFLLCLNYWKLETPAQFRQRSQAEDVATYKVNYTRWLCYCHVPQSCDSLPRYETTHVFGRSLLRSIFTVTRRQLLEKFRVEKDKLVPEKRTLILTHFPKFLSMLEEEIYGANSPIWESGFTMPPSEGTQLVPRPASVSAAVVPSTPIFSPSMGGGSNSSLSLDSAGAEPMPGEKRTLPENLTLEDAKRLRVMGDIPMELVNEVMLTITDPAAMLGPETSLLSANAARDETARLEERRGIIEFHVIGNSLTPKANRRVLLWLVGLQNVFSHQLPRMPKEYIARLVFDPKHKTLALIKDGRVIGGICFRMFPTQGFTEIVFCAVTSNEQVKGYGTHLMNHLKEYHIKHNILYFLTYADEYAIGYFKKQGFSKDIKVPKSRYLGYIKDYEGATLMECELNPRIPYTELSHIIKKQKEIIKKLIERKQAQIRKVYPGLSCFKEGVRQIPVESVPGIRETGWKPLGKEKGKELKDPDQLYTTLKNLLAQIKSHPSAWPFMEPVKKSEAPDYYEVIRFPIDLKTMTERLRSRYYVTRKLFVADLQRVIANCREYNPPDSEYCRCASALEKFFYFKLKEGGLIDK

As to `CCN(CC)S(=O)(=O)c1ccc(/C=C/c2nc3ccc(Br)cc3s2)cc1`, the inhibition in assay [1] came to 5%; in assay [2], 21%.
As for `CCN(CC)S(=O)(=O)c1ccc(/C=C/c2nc3cc(Br)ccc3s2)cc1`, the IC50 in [3] stood at 30 µM. Moreover, the inhibition worked out at 57% in assay [1] and 82% in assay [2].
As for `CCN(CC)S(=O)(=O)c1ccc(/C=C/c2nc3ccccc3s2)cc1C`, the figures for the inhibition in assay [1] and in assay [2] were 28% and 30%, respectively.
On to `CCc1nnc(NC(=O)CCSCCC(=O)Nc2nnc(CC)s2)s1`, for which the IC50 in assay [4] turned out to be 18 µM.
Regarding `CCN(CC)S(=O)(=O)c1ccc(/C=C/c2nc3ccccc3s2)cc1`, the concentration for half-maximal inhibition (IC50) is 6 µM in [3], above 100 µM against Histone deacetylase 1, above 100 µM in assay [7] and above 100 µM in assay [8]. For the same compound, the inhibition is 93% in [1]; 100% in assay [2]; “Dose-dependent effect” in the assay with HCT-116 [12]; “Dose-dependent effect” in assay [13]; “Dose-dependent effect” in [15]; “Dose-dependent effect” in assay [16]. Moreover, in assay [5], the inhibition entry was “Active”. Also, the inhibition result in [6] is “inactive”. Besides, the Ratio IC50 in the assay filed under Homo sapiens [9], in the assay filed under Homo sapiens [10] and in the assay filed under Homo sapiens [11] was above 11 in each case. In addition, the result with HCT-116 [14] was Active.
In the case of `CC1CCc2c(sc3nnn(CC(=O)Nc4cccc5ccccc45)c(=O)c23)C1` (configuration not stated), in [4], the IC50 was found to be 25 µM.
In the case of `CCN(CC)S(=O)(=O)c1ccc(/C=C/c2nc3ccccc3s2)cc1Cl`, the inhibition was found to be 7% in assay [1] and 12% in assay [2].
`Cc1ccc(-c2cc(C(=O)O)c3cc4c(C(=O)O)cc(-c5ccc(C)o5)nc4cc3n2)o1`: the IC50 in assay [4] was 17 µM.
Consider `O=S(=O)(Nc1ccccc1)c1ccc(/C=C/c2nc3ccccc3s2)cc1`, for which the inhibition is 13% in assay [1] and 25% in assay [2].
Consider `O=S(=O)(NCc1ccccc1)c1ccc(/C=C/c2nc3ccccc3s2)cc1`, for which the figures for the inhibition in [1] and in assay [2] were 1% and 11%, respectively.
The like results for `CN(C)S(=O)(=O)c1ccc(/C=C/c2nc3ccccc3s2)cc1` were, in that order, 9% and 14%.
`CCN(CC)S(=O)(=O)c1ccc(/C=C/c2nc3cc(C)c(C)cc3s2)cc1`: in assay [3], the IC50 was found to be 7.7 µM. The inhibition stood at 95% in assay [1] and 96% in assay [2].
For `CCN(CC)S(=O)(=O)c1ccc(/C=C/c2nc3ccccc3s2)cc1F`, the inhibition in [1] was 16%; in assay [2], 18%.
The like results for `Cc1ccc(CNS(=O)(=O)c2ccc(/C=C/c3nc4ccccc4s3)cc2)cc1` were, in that order, 17% and 33%.
Turning to `O=C(CCCCCCC(=O)Nc1ccccc1)NO`, the inhibition entry in assay [13] is “Dose-dependent effect”.
For the compound `N#Cc1c(-c2ccccc2)cc(-c2cccs2)nc1SCC(=O)NCC(=O)O`, the IC50 in assay [4] is 74 µM.
The same measure, in the same setting: the figure for `O=C(Cc1cccc2ccccc12)Nc1ccc2nc(SCC(=O)N3CCCC3)sc2c1` is 14 µM.
Turning to `Cc1ccc(C2C(C(=O)c3cc4ccccc4o3)=C(O)C(=O)N2Cc2ccco2)cc1` (configuration not stated), in assay [4], the IC50 came out at 29 µM.
On the same count and under the same terms, in the case of `CCN(CC)S(=O)(=O)c1ccc(/C=C/c2nc3ccc(F)cc3s2)cc1` it was 6.6 to 40 µM.
Regarding `CCN(CC)S(=O)(=O)c1ccc(/C=C/c2nc3cc(C)ccc3s2)cc1`, the inhibition in assay [1] stood at 0%; in assay [2], 14%.
`COc1ccc(CNS(=O)(=O)c2ccc(/C=C/c3nc4ccccc4s3)cc2)cc1`: the inhibition in assay [1] was 0%; in [2] it was 28%.
For `CCN(CC)S(=O)(=O)c1ccc(/C=C/c2nc3cc(Cl)ccc3s2)cc1`, the IC50 in assay [3] came to 30 µM. For the same compound, the inhibition in assay [1] was 64%; in assay [2], 89%.
As for `CCCCCCCc1ccc(CCc2cccc(O)c2C(=O)O)cc1`, the IC50 in assay [4] worked out at 27 µM; in assay [3], 15 µM. For the same compound, the inhibition in [1] and in assay [2] was 100% each time. Further, the inhibition entry with HCT-116 [17] was “Active”.
Turning to `CCN(CC)S(=O)(=O)c1ccc(/C=C/c2nc3cc(OC)ccc3s2)cc1`, the inhibition in assay [1] is 14%; in assay [2] it was 13%.
With `Oc1cc(O)c2sc3nc(-c4cccs4)cc(-c4cccs4)c3c2n1`, the IC50 in [4] came out at 23 µM.
As for `CCN(CC)S(=O)(=O)c1ccc(/C=C/c2nc3cc(F)ccc3s2)cc1`, the IC50 in assay [3] stood at 40 µM. Also, the Activity result in assay [18] was “Dose-dependent effect”. The Kd in [19] was determined as 19 µM. Besides, the inhibition in assay [1] was determined as 53%; in [2] it was 84%.
For the compound `C=C1C(=O)O[C@H](CCC)[C@H]1C(=O)O`, the IC50 in assay [20] was 100 µM.
